The record followed here is ChEMBL document CHEMBL4842326, “Design, synthesis and biological evaluation of 3, 4-disubstituted-imidazolidine-2, 5-dione derivatives as HDAC6 selective inhibitors” (Eur J Med Chem, 2021).

The target of data set [1] is T1, Protein deacetylase HDAC6 (Homo sapiens, UniProt Q9UBN7).
T1 sequence (Q9UBN7 whole entry): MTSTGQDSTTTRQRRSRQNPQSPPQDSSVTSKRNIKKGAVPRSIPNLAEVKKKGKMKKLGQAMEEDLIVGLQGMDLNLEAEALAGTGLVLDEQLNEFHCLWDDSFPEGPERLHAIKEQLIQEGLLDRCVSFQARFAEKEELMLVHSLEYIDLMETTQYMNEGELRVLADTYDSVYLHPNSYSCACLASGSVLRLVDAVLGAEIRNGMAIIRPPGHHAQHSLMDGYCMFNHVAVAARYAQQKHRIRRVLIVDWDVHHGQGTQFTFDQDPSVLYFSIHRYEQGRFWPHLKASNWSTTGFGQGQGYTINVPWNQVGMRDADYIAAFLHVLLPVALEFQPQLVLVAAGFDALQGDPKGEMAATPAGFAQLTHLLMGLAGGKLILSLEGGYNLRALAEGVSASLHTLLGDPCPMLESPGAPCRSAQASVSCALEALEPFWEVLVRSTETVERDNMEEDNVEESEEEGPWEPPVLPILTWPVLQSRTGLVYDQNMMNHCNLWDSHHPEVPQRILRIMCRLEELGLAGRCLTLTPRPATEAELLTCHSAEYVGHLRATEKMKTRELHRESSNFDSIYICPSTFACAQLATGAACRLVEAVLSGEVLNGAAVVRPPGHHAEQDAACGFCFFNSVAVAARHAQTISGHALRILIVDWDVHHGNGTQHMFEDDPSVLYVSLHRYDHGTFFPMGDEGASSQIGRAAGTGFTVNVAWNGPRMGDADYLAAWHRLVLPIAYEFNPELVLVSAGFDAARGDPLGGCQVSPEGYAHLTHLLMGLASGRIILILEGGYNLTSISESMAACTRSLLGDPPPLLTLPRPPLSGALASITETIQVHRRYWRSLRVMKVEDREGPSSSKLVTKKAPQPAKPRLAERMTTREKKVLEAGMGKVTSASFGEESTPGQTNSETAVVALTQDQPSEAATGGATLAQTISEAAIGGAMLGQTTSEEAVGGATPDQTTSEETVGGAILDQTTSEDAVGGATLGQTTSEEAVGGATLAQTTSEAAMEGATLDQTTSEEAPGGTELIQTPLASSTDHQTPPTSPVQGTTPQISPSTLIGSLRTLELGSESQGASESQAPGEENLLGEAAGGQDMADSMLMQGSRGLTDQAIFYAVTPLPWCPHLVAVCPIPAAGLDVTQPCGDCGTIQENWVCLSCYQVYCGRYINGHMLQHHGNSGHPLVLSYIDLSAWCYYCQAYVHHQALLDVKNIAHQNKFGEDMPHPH
As to the kind of experiment: Inhibition of HDAC6 (unknown origin) using Ac-LeuGlyLy-s(Ac)-AMC as substrate preincubated for 10 mins followed by substrate addition and further incubated for 2 hrs by fluorescence microtiter plate reader assay.

A further data set concerns HEL. As to the kind of experiment: Antiproliferative activity against human HEL cells assessed as inhibition of cell proliferation after 48 hrs by MTT assay. Type of data set: functional, cell-based. The method, boiled down: (§1)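 Leukemia/myeloma lines grown in RPMI1640 with 10% FBS at 37 °C, 5% CO2; seeded at 3500–4000 cells/well, cultured overnight, then exposed to serial dilutions for 48 h.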

Data set [2] concerns HL-60. Kind of data set: Antiproliferative activity against human HL-60 cells assessed as inhibition of cell proliferation after 48 hrs by MTT assay. Particulars: HL-60, 48 h. The class given is functional, cell-based. A digest of the protocol:
as §1

The test system of data set [3] is HL-60. Kind of data set: Induction of apoptosis in human HL-60 cells at 3 uM measured after 48 hrs by TUNEL staining based fluorescence microscopy. The class given is functional, cell-based. The method, boiled down:
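HL-60 cells (1 × 10^6/well) given 3 µM compound or vehicle (0.2% DMSO) for 48 h; washed in cold PBS, fixed in paraformaldehyde 30 min, permeabilised with 0.5% Triton X-100 for 5 min, labelled 60 min with FITC-12-dUTP plus terminal deoxynucleotidyl transferase, washed twice, green fluorescence imaged by microscopy.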

For data set [4], the system named is HL-60. Kind of data set: Induction of apoptosis in human HL-60 cells assessed as viable cells at 3 uM after 48 hrs by Annexin V-FITC/propidium iodide staining based flow cytometric analysis (reference value: 93.4%). The class given is functional. Particulars: read-out: Activity. A digest of the protocol: (§2)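 HL-60 cells (1 × 10^6/well) exposed 48 h to compound dilutions, collected, PBS-washed, resuspended in Annexin V-FITC binding buffer, stained with propidium iodide and Annexin V-FITC for 15 min, then analysed by flow cytometry.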

Data set [5] relates to HL-60. Kind of data set: Induction of apoptosis in human HL-60 cells assessed as necrotic cells at 3 uM after 48 hrs by Annexin V-FITC/propidium iodide staining based flow cytometric analysis (reference value: 0.017%). Type of data set: functional. The method, boiled down: as §2
The subject of a further data set is HUVEC. As to the kind of experiment: Cytotoxicity against human HUVEC cells assessed as decrease in cell viability after 48 hrs by MTT assay. The class given is cell-based. A digest of the protocol: (§3)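 Normal cells: HUVECs in RPMI1640 with 10% FBS plus 0.1% heparin, GEC-1 in RPMI1640 with 10% FBS. Seeded 8 h, then treated with serial dilutions for 48 h; 0.5% MTT for 4 h, supernatant removed, DMSO added, absorbance read at 570 nm.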

A short description of data set [6]: Cytotoxicity against human GEC1 cells assessed as decrease in cell viability after 48 hrs by MTT assay. Type of data set: cell-based. Particulars: GEC1, 48 h. The method, boiled down: as §3
Data set [7] is described as follows: Stability of the compound in rabbit plasma assessed as decrease in compound degradation incubated up to 12 hrs by HPLC analysis. The class given is ADME, cell-free, Oryctolagus cuniculus.
The species named for data set [8] is Homo sapiens. Kind of data set: Selectivity ratio of IC50 for HDAC1 (unknown origin) to IC50 for HDAC6 (unknown origin).
The species named for data set [9] is Homo sapiens. Kind of data set: Selectivity ratio of IC50 for HDAC2 (unknown origin) to IC50 for HDAC6 (unknown origin).
Data set [10] is filed under the species Homo sapiens. Kind of data set: Selectivity ratio of IC50 for HDAC8 (unknown origin) to IC50 for HDAC6 (unknown origin).

The source made the active and inactive calls. No cut-off for these calls is given here.

Consider `O=C(NO)c1ccc(CN2C(=O)C(Cc3ccccc3)N(Cc3cccnc3)C2=O)cc1` (racemic), for which the IC50 was found to be 0.0021 µM in data set [1]; 4.58 µM in the data set on HEL; 3.23 µM with HL-60 [2]; 83.1 µM in the data set on HUVEC; 68.2 µM in data set [6]. Besides, the result in the data set with HL-60 [3] was Active. For the same compound, the viability at 3 µM in the data set on HL-60 [4] was determined as 79.4%. Besides, the Activity in the data set with HL-60 [5] came to 0.035%. The Stabilty result in data set [7] is recorded as “Stable”. Besides, the results for the Ratio IC50 in the data set listed under Homo sapiens [8], in the data set filed under Homo sapiens [9] and in the data set listed under Homo sapiens [10] were 5540, 5860 and 1640, respectively.
